# ChEMBL document CHEMBL1138353, “Facile stereospecific synthesis and biological evaluation of (S)- and (R)-2-amino-2-methyl-4-[123I]iodo-3-(E)-butenoic acid for brain tumor imaging with single photon emission computerized tomography” (J Med Chem, 2007)
# Key:
# Muscle tissue [1] = test: Biodistribution in 9L cells bearing Fischer 344 rat muscle at 15 to 30 uCi, iv after 120 mins; assay type: ADME, organism-based; conditions: in vivo, 2 h
# Outline: (§1)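 Male Fischer 344 rats (125–175 g) bearing intracranial 9L gliosarcoma implants; radioiodinated tracer (123I for S, 131I for R) purified in saline, given intravenously. Tissues harvested at 30, 60 or 120 min, radioactivity expressed as %ID/g (thyroid per organ). Groups: S study 5 rats per time; R study 5 at 30 min, 4 at 60 and 120 min.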
# Brain [2] = test: Biodistribution in 9L cells bearing Fischer 344 rat brain at 15 to 30 uCi, iv after 30 mins; assay type: ADME, organism-based; conditions: in vivo, 0.5 h; outline: as §1
# Thyroid gland [3] = test: Biodistribution in 9L cells bearing Fischer 344 rat thyroid at 15 to 30 uCi, iv after 60 mins; assay type: ADME, organism-based; conditions: in vivo, 1 h; outline: as §1
# Rattus norvegicus [4] = test: Biodistribution in 9L cells bearing Fischer 344 rat tumor at 15 to 30 uCi, iv after 120 mins; assay type: ADME, organism-based, Neoplasm; conditions: in vivo, 2 h; outline: as §1
# Blood [5] = test: Biodistribution in 9L cells bearing Fischer 344 rat blood at 15 to 30 uCi, iv after 30 mins; assay type: ADME, organism-based; conditions: in vivo, 0.5 h; outline: as §1
# 9L [6] = test: Drug uptake per 10^6 cells in rat 9L cells after 30 mins; assay type: ADME, cell-based; conditions: 0.5 h
# Outline: (§2)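 Cultured rat 9L gliosarcoma cells incubated 30 min with 131I-labelled tracer, with or without A-type inhibitor N-MeAIB or L-type inhibitor BCH. Uptake expressed as percent of initial dose per 1 × 10^6 cells, normalized for dose and cell number. Inhibition compared to control by one-way ANOVA; SD shown.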
# Nucleic Acid [7] = test: Ratio of drug level in tumor to brain in 9L cells bearing Fischer 344 rat at 15 to 30 uCi, iv after 60 mins; assay type: ADME, organism-based; conditions: in vivo, 1 h
# Outline: (§3)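 Intracranial 9L gliosarcoma in male Fischer 344 rats (125–175 g). The 123I-labelled (S) or 131I-labelled (R) tracer was given iv in saline. Tumor and normal brain %ID/g were measured at 30, 60 or 120 min, and the ratio was taken from these. Groups were 5 per time for S, and 5/4/4 for R.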
# Pancreas [8] = test: Biodistribution in 9L cells bearing Fischer 344 rat pancreas at 15 to 30 uCi, iv after 60 mins; assay type: ADME, organism-based; conditions: in vivo, 1 h; outline: as §1
# Kidney [9] = test: Biodistribution in 9L cells bearing Fischer 344 rat kidney at 15 to 30 uCi, iv after 120 mins; assay type: ADME, organism-based; conditions: in vivo, 2 h; outline: as §1
# Heart [10] = test: Biodistribution in 9L cells bearing Fischer 344 rat heart at 15 to 30 uCi, iv after 60 mins; assay type: ADME, organism-based; conditions: in vivo, 1 h; outline: as §1
# Brain [11] = test: Biodistribution in 9L cells bearing Fischer 344 rat brain at 15 to 30 uCi, iv after 120 mins; assay type: ADME, organism-based; conditions: in vivo, 2 h; outline: as §1
# Pancreas [12] = test: Biodistribution in 9L cells bearing Fischer 344 rat pancreas at 15 to 30 uCi, iv after 120 mins; assay type: ADME, organism-based; conditions: in vivo, 2 h; outline: as §1
# Nucleic Acid [13] = test: Ratio of drug level in tumor to brain in 9L cells bearing Fischer 344 rat at 15 to 30 uCi, iv after 30 mins; assay type: ADME, organism-based; conditions: in vivo, 0.5 h; outline: as §3
# Muscle tissue [14] = test: Biodistribution in 9L cells bearing Fischer 344 rat muscle at 15 to 30 uCi, iv after 60 mins; assay type: ADME, organism-based; conditions: in vivo, 1 h; outline: as §1
# Thyroid gland [15] = test: Biodistribution in 9L cells bearing Fischer 344 rat thyroid at 15 to 30 uCi, iv after 120 mins; assay type: ADME, organism-based; conditions: in vivo, 2 h; outline: as §1
# Thyroid gland [16] = test: Biodistribution in 9L cells bearing Fischer 344 rat thyroid at 15 to 30 uCi, iv after 30 mins; assay type: ADME, organism-based; conditions: in vivo, 0.5 h; outline: as §1
# Blood [17] = test: Biodistribution in 9L cells bearing Fischer 344 rat blood at 15 to 30 uCi, iv after 60 mins; assay type: ADME, organism-based; conditions: in vivo, 1 h; outline: as §1
# Bone [18] = test: Biodistribution in 9L cells bearing Fischer 344 rat bone at 15 to 30 uCi, iv after 30 mins; assay type: ADME, organism-based, Bone element; conditions: in vivo, 0.5 h; outline: as §1
# Kidney [19] = test: Biodistribution in 9L cells bearing Fischer 344 rat kidney at 15 to 30 uCi, iv after 60 mins; assay type: ADME, organism-based; conditions: in vivo, 1 h; outline: as §1
# Testes [20] = test: Biodistribution in 9L cells bearing Fischer 344 rat testes at 15 to 30 uCi, iv after 120 mins; assay type: ADME, organism-based, Testis; conditions: in vivo, 2 h; outline: as §1
# Bone [21] = test: Biodistribution in 9L cells bearing Fischer 344 rat bone at 15 to 30 uCi, iv after 60 mins; assay type: ADME, organism-based, Bone element; conditions: in vivo, 1 h; outline: as §1
# 9L [22] = test: Drug uptake per 10^6 cells in rat 9L cells after 30 mins assessed as uptake inhibition in presence of N-methyl-alpha-aminoisobutyric acid relative to control; assay type: ADME, cell-based; set-up: scale not given: the % may be the effect or the level left; conditions: 0.5 h; outline: as §2
# Heart [23] = test: Biodistribution in 9L cells bearing Fischer 344 rat heart at 15 to 30 uCi, iv after 30 mins; assay type: ADME, organism-based; conditions: in vivo, 0.5 h; outline: as §1
# Spleen [24] = test: Biodistribution in 9L cells bearing Fischer 344 rat spleen at 15 to 30 uCi, iv after 30 mins; assay type: ADME, organism-based; conditions: in vivo, 0.5 h; outline: as §1
# Liver [25] = test: Biodistribution in 9L cells bearing Fischer 344 rat liver at 15 to 30 uCi, iv after 30 mins; assay type: ADME, organism-based; conditions: in vivo, 0.5 h; outline: as §1
# Liver [26] = test: Biodistribution in 9L cells bearing Fischer 344 rat liver at 15 to 30 uCi, iv after 60 mins; assay type: ADME, organism-based; conditions: in vivo, 1 h; outline: as §1
# Liver [27] = test: Biodistribution in 9L cells bearing Fischer 344 rat liver at 15 to 30 uCi, iv after 120 mins; assay type: ADME, organism-based; conditions: in vivo, 2 h; outline: as §1
# Blood [28] = test: Biodistribution in 9L cells bearing Fischer 344 rat blood at 15 to 30 uCi, iv after 120 mins; assay type: ADME, organism-based; conditions: in vivo, 2 h; outline: as §1
# Bone [29] = test: Biodistribution in 9L cells bearing Fischer 344 rat bone at 15 to 30 uCi, iv after 120 mins; assay type: ADME, organism-based, Bone element; conditions: in vivo, 2 h; outline: as §1
# Heart [30] = test: Biodistribution in 9L cells bearing Fischer 344 rat heart at 15 to 30 uCi, iv after 120 mins; assay type: ADME, organism-based; conditions: in vivo, 2 h; outline: as §1
# Testes [31] = test: Biodistribution in 9L cells bearing Fischer 344 rat testes at 15 to 30 uCi, iv after 60 mins; assay type: ADME, organism-based, Testis; conditions: in vivo, 1 h; outline: as §1
# Lung [32] = test: Biodistribution in 9L cells bearing Fischer 344 rat lung at 15 to 30 uCi, iv after 30 mins; assay type: ADME, organism-based; conditions: in vivo, 0.5 h; outline: as §1
# Spleen [33] = test: Biodistribution in 9L cells bearing Fischer 344 rat spleen at 15 to 30 uCi, iv after 120 mins; assay type: ADME, organism-based; conditions: in vivo, 2 h; outline: as §1
# Lung [34] = test: Biodistribution in 9L cells bearing Fischer 344 rat lung at 15 to 30 uCi, iv after 60 mins; assay type: ADME, organism-based; conditions: in vivo, 1 h; outline: as §1
# Rattus norvegicus [35] = test: Biodistribution in 9L cells bearing Fischer 344 rat tumor at 15 to 30 uCi, iv after 30 mins; assay type: ADME, organism-based, Neoplasm; conditions: in vivo, 0.5 h; outline: as §1
# Testes [36] = test: Biodistribution in 9L cells bearing Fischer 344 rat testes at 15 to 30 uCi, iv after 30 mins; assay type: ADME, organism-based, Testis; conditions: in vivo, 0.5 h; outline: as §1
# Muscle tissue [37] = test: Biodistribution in 9L cells bearing Fischer 344 rat muscle at 15 to 30 uCi, iv after 30 mins; assay type: ADME, organism-based; conditions: in vivo, 0.5 h; outline: as §1
# Spleen [38] = test: Biodistribution in 9L cells bearing Fischer 344 rat spleen at 15 to 30 uCi, iv after 60 mins; assay type: ADME, organism-based; conditions: in vivo, 1 h; outline: as §1
# Nucleic Acid [39] = test: Ratio of drug level in tumor to brain in 9L cells bearing Fischer 344 rat at 15 to 30 uCi, iv after 120 mins; assay type: ADME, organism-based; conditions: in vivo, 2 h; outline: as §3
# Pancreas [40] = test: Biodistribution in 9L cells bearing Fischer 344 rat pancreas at 15 to 30 uCi, iv after 30 mins; assay type: ADME, organism-based; conditions: in vivo, 0.5 h; outline: as §1
# Kidney [41] = test: Biodistribution in 9L cells bearing Fischer 344 rat kidney at 15 to 30 uCi, iv after 30 mins; assay type: ADME, organism-based; conditions: in vivo, 0.5 h; outline: as §1
# Rattus norvegicus [42] = test: Biodistribution in 9L cells bearing Fischer 344 rat tumor at 15 to 30 uCi, iv after 60 mins; assay type: ADME, organism-based, Neoplasm; conditions: in vivo, 1 h; outline: as §1
# Brain [43] = test: Biodistribution in 9L cells bearing Fischer 344 rat brain at 15 to 30 uCi, iv after 60 mins; assay type: ADME, organism-based; conditions: in vivo, 1 h; outline: as §1
# Lung [44] = test: Biodistribution in 9L cells bearing Fischer 344 rat lung at 15 to 30 uCi, iv after 120 mins; assay type: ADME, organism-based; conditions: in vivo, 2 h; outline: as §1
compound,measurement,setting,value
C[C@](N)(/C=C/[123I])C(=O)O,Drug uptake,Muscle tissue [1],1.26 % ID/g
same,Drug uptake,Brain [2],0.058 % ID/g
same,Drug uptake,Thyroid gland [3],0.24 %ID/organ
same,Drug uptake,Rattus norvegicus [4],6.84 % ID/g
same,Drug uptake,Blood [5],1.33 % ID/g
same,Drug uptake,9L [6],0.35 %ID
same,Ratio,Nucleic Acid [7],75
same,Drug uptake,Pancreas [8],10.7 % ID/g
same,Drug uptake,Kidney [9],18.4 % ID/g
same,Drug uptake,Heart [10],1.4 % ID/g
same,Drug uptake,Brain [11],0.096 % ID/g
same,Drug uptake,Pancreas [12],7.7 % ID/g
same,Ratio,Nucleic Acid [13],81
same,Drug uptake,Muscle tissue [14],1.7 % ID/g
same,Drug uptake,Thyroid gland [15],0.18 %ID/organ
same,Drug uptake,Thyroid gland [16],0.16 %ID/organ
same,Drug uptake,Blood [17],1.22 % ID/g
same,Drug uptake,Bone [18],0.51 % ID/g
same,Drug uptake,Kidney [19],22.9 % ID/g
same,Drug uptake,Testes [20],0.64 % ID/g
same,Drug uptake,Bone [21],0.74 % ID/g
same,Activity,9L [22],85%
same,Drug uptake,Heart [23],1.31 % ID/g
same,Drug uptake,Spleen [24],1.54 % ID/g
same,Drug uptake,Liver [25],1.62 % ID/g
same,Drug uptake,Liver [26],1.62 % ID/g
same,Drug uptake,Liver [27],1.27 % ID/g
same,Drug uptake,Blood [28],1.03 % ID/g
same,Drug uptake,Bone [29],0.64 % ID/g
same,Drug uptake,Heart [30],1.2 % ID/g
same,Drug uptake,Testes [31],0.58 % ID/g
same,Drug uptake,Lung [32],1.24 % ID/g
same,Drug uptake,Spleen [33],1.08 % ID/g
same,Drug uptake,Lung [34],1.41 % ID/g
same,Drug uptake,Rattus norvegicus [35],4.7 % ID/g
same,Drug uptake,Testes [36],0.49 % ID/g
same,Drug uptake,Muscle tissue [37],1.35 % ID/g
same,Drug uptake,Spleen [38],1.73 % ID/g
same,Ratio,Nucleic Acid [39],71
same,Drug uptake,Pancreas [40],11.9 % ID/g
same,Drug uptake,Kidney [41],24 % ID/g
same,Drug uptake,Rattus norvegicus [42],6.81 % ID/g
same,Drug uptake,Brain [43],0.091 % ID/g
same,Drug uptake,Lung [44],0.98 % ID/g
